In ChEMBL document CHEMBL1240409, “Design, synthesis and evaluation of (E)-alpha-benzylthio chalcones as novel inhibitors of BCR-ABL kinase” (Bioorg Med Chem, 2010):

Key:
K562 = assay: Growth inhibition of human K562 cells expressing p210Bcr/Abl after 96 hrs by trypan blue exclusion assay; type: functional, cell-based; settings: K562, 96 h
Method in brief: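 K562 cells were kept in RPMI with 10% FBS and penicillin–streptomycin at 37 °C under 5% CO2. Cells were seeded at 1 × 10^5 cells/mL with a range of compound concentrations, using DMSO as the negative control. After 96 h, viability was counted by Trypan blue exclusion and expressed as percent of DMSO control to derive GI50.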

DU-145 = assay: Growth inhibition of human DU145 cells after 96 hrs by trypan blue exclusion assay; type: functional; settings: DU-145, 96 h

SMILES | GI50 (K562) [µM] | GI50 (DU-145) [µM]
O=C(/C(=C\c1ccc(O)c([N+](=O)[O-])c1)S(=O)(=O)c1ccc(I)cc1)c1ccc(I)cc1 | 25 | 25
Cc1ccc(/C=C(/SCc2ccc(Cl)cc2)C(=O)c2ccc([N+](=O)[O-])cc2)s1 | 25 | 25
COc1ccsc1/C=C(\C(=O)c1ccc(Br)cc1)S(=O)(=O)Cc1ccc(Cl)cc1 | 25 | 50
O=C(/C(=C\c1ccc(O)c([N+](=O)[O-])c1)SCc1ccc(Br)cc1)c1ccc(C(F)(F)F)cc1 | 1 | 10
COc1cc(/C=C(\C(=O)c2ccc(Cl)cc2)S(=O)(=O)Cc2ccccc2Cl)cc(OC)c1 | 50 | > 100
CSc1ccc(/C=C(/SCc2ccc(Cl)cc2)C(=O)c2ccc(Cl)cc2)cc1 | 1 | 25
Cc1ccc(S(=O)(=O)/C(=C/c2c(O)cc(O)cc2O)C(=O)c2ccc(Br)cc2)cc1 | > 100 | > 100
O=C(C(=Cc1ccc(Br)cc1)SCc1ccccc1Cl)c1ccc(Cl)cc1 | 1 | 10
CCOc1ccc(/C=C(\C(=O)c2ccc(Cl)cc2)S(=O)(=O)Cc2ccc(C)cc2)cc1OC | 10 | 10
CN1CCN(c2ccc(/C=C(/SCc3ccc(Br)cc3)C(=O)c3ccc(C(=O)O)cc3)cc2[N+](=O)[O-])CC1 | 1 | 10
COc1cc(OC)c(/C=C(\C(=O)c2ccc([N+](=O)[O-])cc2)S(=O)(=O)Cc2ccc(Cl)cc2)c(OC)c1 | 10 | 10
O=C(/C(=C\c1ccc(O)c([N+](=O)[O-])c1)S(=O)(=O)Cc1ccc(Br)cc1)c1ccc(Br)cc1 | 1 | 10
O=C(/C(=C\c1c(O)cc(O)cc1O)Sc1ccc(Br)cc1)c1ccc(Cl)cc1 | 50 | 50
O=C(/C(=C\c1ccc(Br)c(O)c1)Sc1ccc(Br)cc1)c1ccc(Br)cc1 | 1 | 1
CCOc1ccc(/C=C(/Sc2ccc(C)cc2)C(=O)c2ccc(Br)cc2)cc1OC | 1 | 50
Cc1ccc(S/C(=C/c2c[nH]c3ccccc23)C(=O)c2ccc(Cl)cc2)cc1 | 1 | 10
O=C(/C(=C\c1ccc(O)cc1O)Sc1ccccc1Br)c1ccc(Cl)cc1 | 50 | 50
Cc1ccc(CS/C(=C/c2ccc(N(C)C)cc2)C(=O)c2ccc(Cl)cc2)cc1 | 15 | > 100
COc1ccc(/C=C(\C(=O)c2ccc(Cl)cc2)S(=O)(=O)c2ccc(C)cc2)cc1O | 1 | 1
O=C(/C(=C\c1c(O)cc(O)cc1O)SCc1ccc(Cl)cc1)c1ccc(Cl)cc1 | > 100 | > 100
O=C(/C(=C\c1cccc(Cl)c1Cl)SCc1ccc(Cl)cc1)c1ccc(Br)cc1 | 10 | 10
O=C(/C(=C\c1ccc(F)cc1C(F)(F)F)SCc1ccc(F)cc1)c1ccc(Br)cc1 | 10 | 10
COc1ccc(C(=O)/C(=C\c2ccc(OC)c(O)c2)Sc2ccc(F)cc2)cc1 | 1 | 1
Cc1ccc(S(=O)(=O)/C(=C/c2c(O)cc(O)cc2O)C(=O)c2ccc(Cl)cc2)cc1 | > 100 | > 100
O=C(/C(=C\c1ccc([N+](=O)[O-])c(O)c1)SCc1ccc(Br)cc1)c1c(F)c(F)c(F)c(F)c1F | 1 | 10

SMILES | GI50 (K562) [µM] | GI50 (DU-145) [µM]
Cc1ccsc1/C=C(/SCc1ccc(Cl)c(Cl)c1)C(=O)c1ccc(Cl)cc1 | 50 | 50
COc1ccc(/C=C(\C(=O)c2ccc(Cl)cc2)S(=O)(=O)Cc2ccccc2Cl)cc1 | 25 | 50
Cc1ccsc1/C=C(/SCc1ccc(Cl)cc1)C(=O)c1ccc(Br)cc1 | 25 | 25
CSc1ccc(/C=C(\C(=O)c2ccc(Br)cc2)S(=O)(=O)Cc2ccc(C)cc2)cc1 | 10 | 10
COc1cc(OC)c(/C=C(\C(=O)c2ccc(Cl)cc2)S(=O)(=O)c2ccc(Br)cc2)c(OC)c1 | > 100 | > 100
Cc1ccsc1/C=C(\C(=O)c1ccc(Cl)cc1)S(=O)(=O)Cc1ccc(Cl)cc1 | 25 | 25
O=C(/C(=C\c1ccc([N+](=O)[O-])c(O)c1)SCc1ccc(Br)cc1)c1ccc([N+](=O)[O-])cc1 | 1 | 1
O=C(/C(=C\c1ccc(F)cc1F)Sc1ccc(Br)cc1)c1ccc(Br)cc1 | 1 | 1
O=C(O)c1ccc(C(=O)/C(=C\c2ccc(Cl)c([N+](=O)[O-])c2)SCc2ccc(C(F)(F)F)cc2)cc1 | 1 | 1
O=C(/C(=C\c1cc(Cl)cc(Cl)c1Cl)Sc1ccccc1Br)c1ccc(Cl)cc1 | 50 | 25
COc1ccc(/C=C(\C(=O)c2ccc(Br)cc2)S(=O)(=O)c2ccc(Br)cc2)c(OC)c1 | 8 | 8
Cc1ccsc1/C=C(/SCc1ccc(F)cc1)C(=O)c1ccc(Cl)cc1 | 50 | 50
O=C(/C(=C\c1ccc(Cl)c([N+](=O)[O-])c1)S(=O)(=O)c1ccc(Br)cc1)c1ccc(Br)cc1 | 1 | 10
O=C(/C(=C\c1ccc(Br)cc1)S(=O)(=O)c1ccc(Br)cc1)c1ccccc1O | 10 | > 100
O=C(/C(=C\c1ccc(Oc2ccccc2)cc1)SCc1ccccc1Cl)c1ccc(Cl)cc1 | 1 | 1
CCOc1ccc(/C=C(\C(=O)c2ccc(Br)cc2)S(=O)(=O)c2ccc(C)cc2)cc1OC | 1 | 1
CCOc1cc(/C=C(\SCc2ccc(Cl)cc2Cl)C(=O)c2ccc(Cl)cc2)ccc1O | 1 | 10
COc1ccccc1/C=C(\C(=O)c1ccc(Cl)cc1)S(=O)(=O)Cc1ccc(Cl)c(Cl)c1 | 1 | 1
Cc1ccc(C(=O)/C(=C\c2ccc(N(C)C)cc2)S(=O)(=O)c2ccc(Cl)cc2)cc1 | 50 | 50
Cc1cc(C)cc(/C=C(/SCc2ccc(F)cc2)C(=O)c2ccc(Br)cc2)c1 | 1 | 10
Cc1ccc(S/C(=C/c2ccc(Br)cc2)C(=O)c2ccc(Cl)cc2)cc1 | 50 | 25
Cc1ccc(S/C(=C/c2ccc(Cl)cc2)C(=O)c2ccc(Cl)cc2)cc1 | 1 | 10
Cc1ccc(S/C(=C/c2ccc(Oc3ccccc3)cc2)C(=O)c2ccc(Cl)cc2)cc1 | 10 | 10
O=C(/C(=C\c1csc([N+](=O)[O-])c1)S(=O)(=O)c1ccc(Br)cc1)c1ccc(Br)cc1 | 1 | 1
Cc1ccc(CS/C(=C/c2ccccc2F)C(=O)c2ccc(Br)cc2)cc1 | 1 | 10

SMILES | GI50 (K562) [µM] | GI50 (DU-145) [µM]
CC(=O)Oc1ccc(/C=C(\C(=O)c2ccc(Cl)cc2)S(=O)(=O)c2ccc(C)cc2)cc1 | 10 | 25
Cc1ccc(S/C(=C/c2c[nH]c3ccc(Br)cc23)C(=O)c2ccc(Br)cc2)cc1 | 10 | 1
O=C(/C(=C\c1cc([N+](=O)[O-])ccc1F)S(=O)(=O)Cc1ccc(F)cc1)c1ccc(Br)cc1 | 50 | > 100
CN(C)c1ccc(/C=C(/SCc2ccc(Cl)cc2)C(=O)c2ccc(C(=O)O)cc2)cc1 | 1 | 1
O=C(C(=Cc1ccc(Br)cc1)S(=O)(=O)Cc1ccc(I)cc1)c1ccc(I)cc1 | 20 | 20
CN(C)c1ccc(/C=C(/Sc2ccccc2Br)C(=O)c2ccc(Br)cc2)cc1 | > 100 | > 100
O=C(O)c1cc(/C=C(\C(=O)c2c(F)c(F)c(F)c(F)c2F)S(=O)(=O)c2ccc(Br)cc2)ccc1O | > 100 | > 100
COc1cc(OC)c(C=C(C(=O)c2ccc(Cl)cc2)[S+]([O-])Cc2ccccc2Cl)c(OC)c1 (stereo unspecified) | 50 | 10
Cc1ccc(S(=O)(=O)/C(=C/c2ccc(Oc3ccccc3)cc2)C(=O)c2ccc(Cl)cc2)cc1 | 1 | 1
O=C(/C(=C\c1ccc(Cl)cc1)SCc1ccc(Br)cc1)c1ccccc1Cl | 1 | 25
CSc1ccc(/C=C(/SCc2ccc(Br)cc2)C(=O)c2ccc(C(=O)O)cc2)cc1 | 10 | 10
COc1ccccc1/C=C(/SCc1ccc(Cl)cc1)C(=O)c1ccc(Br)cc1 | 10 | 1
CC(=O)Nc1ccc(/C=C(/SCc2ccc(F)cc2)C(=O)c2ccc(C(=O)O)cc2)cc1[N+](=O)[O-] | 1 | 10
Cc1ccc(S(=O)(=O)/C(=C/c2c[nH]c3ccc(Cl)cc23)C(=O)c2ccc(Br)cc2)cc1 | 10 | 10
Cc1ccc(CS/C(=C/c2ccc(C(=O)O)cc2)C(=O)c2ccc(Cl)c([N+](=O)[O-])c2)cc1 | 1 | 10
CSc1ccc(/C=C(\C(=O)c2ccc(Br)cc2)S(=O)(=O)Cc2ccc(F)cc2)cc1 | > 100 | 50
O=C(/C(=C/c1ccc(Cl)cc1)Cc1ccc(Cl)cc1)c1ccc(Cl)cc1Cl | 1 | 10
Cc1cc(C)cc(/C=C(/SCc2ccc(Br)cc2)C(=O)c2ccccc2Cl)c1 | 10 | 10
O=C(/C(=C\c1cc(Cl)c(O)c(Cl)c1)S(=O)(=O)Cc1ccc(Br)cc1)c1ccc(Br)cc1 | 25 | 25
O=C(/C(=C\c1ccc2ccccc2n1)SCc1ccc(F)cc1)c1ccc(Br)cc1 | 25 | 25
O=C(/C(=C/c1ccc(Cl)cc1)Cc1c[nH]c2ccccc12)c1ccc(Cl)cc1Cl | 10 | 10
CN(C)c1ccc(/C=C(\C(=O)c2ccc(Cl)cc2)S(=O)(=O)c2ccc(Br)cc2)cc1 | 50 | > 100
Cc1ccsc1/C=C(/SCc1ccc(Cl)cc1)C(=O)c1ccc([N+](=O)[O-])cc1 | > 100 | > 100
